This passage reports MIC results from ChEMBL document CHEMBL1156417, “Transferable resistance to aminoglycosides by methylation of G1405 in 16S rRNA and to hydrophilic fluoroquinolones by QepA-mediated efflux in Escherichia coli” (2007).

Holding throughout (assay type): functional
Experiment [1] deals with Escherichia coli. Put plainly: Antibacterial activity against Escherichia coli 1540 isolate by […]. A digest of the protocol:
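Disk diffusion on Mueller-Hinton agar following Comité de l'Antibiogramme de la Société Française de Microbiologie standards; clinical isolate from Belgian hospital screening; strains grown in brain heart infusion broth or agar at 37°C.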

Experiment [2] deals with Escherichia coli. The experiment can be described thus: Antibacterial activity against Escherichia coli TOP10 containing pIP1206 plasmid by Etest. In outline: (§1)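 MIC read by Etest on Mueller-Hinton agar after 24 h incubation. Strains were grown in brain heart infusion broth or on agar at 37°C. C600Rif served as the conjugation recipient and TOP10 as the transformation recipient.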

For experiment [3], the system named is Escherichia coli. Put plainly: Antibacterial activity against Escherichia coli C600Rif by Etest. A digest of the protocol: as §1
The subject of experiment [4] is Escherichia coli. The experiment can be described thus: Antibacterial activity against Escherichia coli C600Rif containing pIP1206 plasmid in presence of 50 ug/ml efflux pump inhibitor phenyl-arginine-beta-naphthylamide by Etest.
Experiment [5] relates to Escherichia coli. Put plainly: Antibacterial activity against Escherichia coli TOP10 containing pIP1206 plasmid in presence of 40 ug/ml efflux pump inhibitor 1-(1-naphthylmethyl)-piperazine by Etest.
For experiment [6], the system named is Escherichia coli. The experiment can be described thus: Antibacterial activity against Escherichia coli TOP10 in presence of 50 ug/ml efflux pump inhibitor phenyl-arginine-beta-naphthylamide by Etest.
For experiment [7], the system named is Escherichia coli. Put plainly: Antibacterial activity against Escherichia coli C600Rif containing pIP1206 plasmid by Etest. A digest of the protocol:
as §1

The test system of experiment [8] is Escherichia coli. Put plainly: Antibacterial activity against Escherichia coli C600Rif in presence of 50 ug/ml efflux pump inhibitor phenyl-arginine-beta-naphthylamide by Etest.
Experiment [9] relates to Escherichia coli. Put plainly: Antibacterial activity against Escherichia coli TOP10 containing pAT851 in presence of 40 ug/ml efflux pump inhibitor 1-(1-naphthylmethyl)-piperazine by Etest.
In experiment [10] the test system is Escherichia coli. The experiment can be described thus: Antibacterial activity against Escherichia coli TOP10 containing pIP1206 plasmid in presence of 50 ug/ml efflux pump inhibitor phenyl-arginine-beta-naphthylamide by Etest.
Experiment [11] deals with Escherichia coli. The experiment can be described thus: Antibacterial activity against Escherichia coli TOP10 by Etest. In outline:
as §1

For experiment [12], the system named is Escherichia coli. Put plainly: Antibacterial activity against Escherichia coli C600Rif in presence of 40 ug/ml efflux pump inhibitor 1-(1-naphthylmethyl)-piperazine by Etest.
The subject of experiment [13] is Escherichia coli. Put plainly: Antibacterial activity against Escherichia coli TOP10 containing pAT851 in presence of 50 ug/ml efflux pump inhibitor phenyl-arginine-beta-naphthylamide by Etest.
Experiment [14] relates to Escherichia coli. Put plainly: microbe, parasite or virus in culture.
Experiment [15] has as its system Escherichia coli. The experiment can be described thus: Antibacterial activity against Escherichia coli TOP10 in presence of 40 ug/ml efflux pump inhibitor 1-(1-naphthylmethyl)-piperazine by Etest.
The subject of experiment [16] is Escherichia coli. Put plainly: Antibacterial activity against Escherichia coli TOP10 containing pAT851 plasmid by Etest. In outline: as §1

Converted amounts (≈) assume the structure as drawn.

Turning to `NCC[C@H](O)C(=O)N[C@@H]1C[C@H](N)[C@@H](O[C@H]2O[C@H](CN)[C@@H](O)[C@H](O)[C@H]2O)[C@H](O)[C@H]1O[C@H]1O[C@H](CO)[C@@H](O)[C@H](N)[C@H]1O` [AMIKACIN], in experiment [1], the MIC is > 512 µg/mL.

Regarding `CC1(C)S[C@@H]2[C@H](NC(=O)[C@H](N)c3ccccc3)C(=O)N2[C@H]1C(=O)O` [AMPICILLIN], in experiment [1], the MIC was > 256 µg/mL.

In turn, `CO/N=C(\C(=O)N[C@@H]1C(=O)N2C(C(=O)O)=C(COC(C)=O)CS[C@H]12)c1csc(N)n1` [CEFOTAXIME] showed an MIC in experiment [1] of 32 µg/mL (≈ 70.3 µM).

Regarding `O=C(N[C@H](CO)[C@H](O)c1ccc([N+](=O)[O-])cc1)C(Cl)Cl` [CHLORAMPHENICOL], the MIC in experiment [1] is > 256 µg/mL.

`O=C(O)c1cn(C2CC2)c2cc(N3CCNCC3)c(F)cc2c1=O` [CIPROFLOXACIN]: the MIC in experiment [2] was 0.023 µg/mL (≈ 0.0694 µM); in experiment [1] it was > 32 µg/mL; in experiment [3], 0.023 µg/mL (≈ 0.0694 µM).

As to `COc1c(N2CCNC(C)C2)c(F)cc2c(=O)c(C(=O)O)cn(C3CC3)c12` (centres undefined) [GATIFLOXACIN], the MIC came out at 0.003 µg/mL (≈ 0.00799 µM) in experiment [2]; 0.012 µg/mL in experiment [4]; 0.023 µg/mL (≈ 0.0613 µM) in [3]; 0.002 µg/mL in [5]; 0.002 µg/mL in experiment [6]; 0.032 µg/mL (≈ 0.0852 µM) in [7]. For the same compound, the MIC in experiment [8] is 0.016 µg/mL; in experiment [9] it was 0.002 µg/mL; in [10], 0.002 µg/mL; in experiment [11] it was 0.003 µg/mL (≈ 0.00799 µM); in experiment [12], 0.016 µg/mL; in experiment [13] it was 0.002 µg/mL. Besides, the figures for the MIC in experiment [14], in [15] and in experiment [16] were 0.016 µg/mL (≈ 0.0426 µM), 0.002 µg/mL and 0.003 µg/mL (≈ 0.00799 µM), respectively.

On to `CC[n+]1c(-c2ccccc2)c2cc(N)ccc2c2ccc(N)cc21.[Br-]` [HOMIDIUM BROMIDE], for which the MIC in [2] is 128 µg/mL; in [4], 64 µg/mL; in experiment [3] it was 128 µg/mL; in experiment [5] it was 64 µg/mL; in experiment [6] it was 64 µg/mL; in experiment [7], 128 µg/mL. Further, the MIC in experiment [8] was 128 µg/mL; in experiment [9] it was 64 µg/mL; in [10], 64 µg/mL; in experiment [11] it was 128 µg/mL; in [12] it was 64 µg/mL; in experiment [13] it was 128 µg/mL. For the same compound, the MIC amounted to 64 µg/mL in experiment [14], 64 µg/mL in [15] and 128 µg/mL in experiment [16].

Take `NC[C@H]1O[C@H](O[C@H]2[C@H](O)[C@@H](O[C@H]3O[C@H](CO)[C@@H](O)[C@H](N)[C@H]3O)[C@H](N)C[C@@H]2N)[C@H](O)[C@@H](O)[C@@H]1O` [KANAMYCIN]: the MIC in experiment [1] was > 512 µg/mL.

Consider `C[C@H]1COc2c(N3CCN(C)CC3)c(F)cc3c(=O)c(C(=O)O)cn1c23.C[C@H]1COc2c(N3CCN(C)CC3)c(F)cc3c(=O)c(C(=O)O)cn1c23.O` [LEVOFLOXACIN], for which the MIC in [2] turned out to be 0.006 µg/mL; in [3], 0.032 µg/mL; in experiment [7], 0.032 µg/mL; in [11], 0.006 µg/mL.

`CN(C)c1ccc(O)c2c1C[C@H]1C[C@H]3[C@H](N(C)C)C(O)=C(C(N)=O)C(=O)[C@@]3(O)C(O)=C1C2=O` [MINOCYCLINE]: the MIC in [1] came out at 16 µg/mL (≈ 35 µM).

With `COc1c(N2C[C@@H]3CCCN[C@@H]3C2)c(F)cc2c(=O)c(C(=O)O)cn(C3CC3)c12` [MOXIFLOXACIN], the MIC was 0.006 µg/mL (≈ 0.0149 µM) in experiment [2]; 0.006 µg/mL in [4]; 0.064 µg/mL (≈ 0.159 µM) in experiment [3]; 0.002 µg/mL in experiment [5]; 0.002 µg/mL in experiment [6]; 0.094 µg/mL (≈ 0.234 µM) in experiment [7]. The MIC in experiment [8] was 0.032 µg/mL; in experiment [9] it was 0.002 µg/mL; in [10], 0.002 µg/mL; in experiment [11] it was 0.004 µg/mL (≈ 0.00996 µM); in [12], 0.032 µg/mL; in experiment [13] it was 0.002 µg/mL. Besides, the MIC in [14] is 0.032 µg/mL (≈ 0.0797 µM); in experiment [15], 0.002 µg/mL; in experiment [16] it was 0.004 µg/mL (≈ 0.00996 µM).

For the compound `CCn1cc(C(=O)O)c(=O)c2ccc(C)nc21` [NALIDIXIC ACID], the MIC in [2] came out at 1.5 µg/mL (≈ 6.46 µM); in experiment [4] it was 1.5 µg/mL; in experiment [3], 2 µg/mL (≈ 8.61 µM); in [5] it was 1 µg/mL; in experiment [6] it was 1 µg/mL; in experiment [7], 2 µg/mL (≈ 8.61 µM). Moreover, the MIC in experiment [8] was 1.5 µg/mL; in experiment [9], 1 µg/mL; in experiment [10] it was 1 µg/mL; in [11] it was 1.5 µg/mL (≈ 6.46 µM); in [12], 1.5 µg/mL; in experiment [13] it was 1 µg/mL. Also, the MIC in experiment [14] turned out to be 1.5 µg/mL (≈ 6.46 µM); in [15], 1 µg/mL; in experiment [16], 1.5 µg/mL (≈ 6.46 µM).

With `CCN[C@@H]1C[C@H](N)[C@@H](O[C@H]2OC(CN)=CC[C@H]2N)[C@H](O)[C@H]1O[C@H]1OC[C@](C)(O)[C@H](NC)[C@H]1O` [NETILMICIN], the MIC in [1] was > 512 µg/mL.

As for `CCn1cc(C(=O)O)c(=O)c2cc(F)c(N3CCNCC3)cc21` [NORFLOXACIN], the MIC was determined as 0.38 µg/mL (≈ 1.19 µM) in experiment [2]; 0.047 µg/mL in experiment [4]; 0.064 µg/mL (≈ 0.2 µM) in [3]; 0.016 µg/mL in experiment [5]; 0.016 µg/mL in [6]; 1.5 µg/mL (≈ 4.7 µM) in [7]. For the same compound, the MIC in [8] came to 0.032 µg/mL; in [9] it was 0.016 µg/mL; in experiment [10], 0.016 µg/mL; in experiment [11] it was 0.032 µg/mL (≈ 0.1 µM); in experiment [12] it was 0.047 µg/mL; in experiment [13], 0.016 µg/mL. Besides, the MIC in experiment [14] was found to be 0.064 µg/mL (≈ 0.2 µM); in [15], 0.016 µg/mL; in experiment [16], 0.19 µg/mL (≈ 0.595 µM).

Take `CCn1cc(C(=O)O)c(=O)c2cc(F)c(N3CCN(C)CC3)cc21` [PEFLOXACIN]: the values for the MIC in [2], in experiment [3] and in experiment [7] were 0.023 µg/mL (≈ 0.069 µM), 0.094 µg/mL (≈ 0.282 µM) and 0.094 µg/mL (≈ 0.282 µM), respectively.

Turning to `CN(C)[C@@H]1C(O)=C(C(N)=O)C(=O)[C@@]2(O)C(O)=C3C(=O)c4c(O)cccc4[C@@](C)(O)[C@H]3C[C@@H]12` [TETRACYCLINE], the MIC in experiment [1] is > 256 µg/mL.

Take `NC[C@H]1O[C@H](O[C@H]2[C@H](O)[C@@H](O[C@H]3O[C@H](CO)[C@@H](O)[C@H](N)[C@H]3O)[C@H](N)C[C@@H]2N)[C@H](N)C[C@@H]1O` [TOBRAMYCIN]: the MIC in experiment [1] is > 512 µg/mL.
